High-throughput results: PubChem, The Scripps Research Institute Molecular Screening Center
Only some compounds are listed: those with a hit (about 4.6% of all), similar ones and a draw of the others.
CHO parental Ca: counter-screen for OX1R antagonists: effect in parental CHO cells | parental CHO-K1, ATP-induced calcium, Fluo-8 fluorescence | inhibition, % at 5.6 µM | 330,000 compounds, 0.63% hits;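 active = inhibition above that plate's mean sample inhibition plus 3 SD, cut at about 26% in these data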
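Test system: parental CHO cells; detection: calcium-sensitive Fluo-8 fluorescence; evaluation: percent inhibition of calcium signal; also added: ATP as calcium-mobilizing challenge; repeats: one well per compound; control set: ATP-challenged DMSO wells low, unchallenged DMSO wells high; compound: single nominal dose of 5.6 µM per compound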
TAAR1 agonist: human TAAR1 agonism; CHO RD-HGA16 TAAR1, Fluo-8 calcium fluorescence; vehicle wells 0%, saturating PEA agonist 100%; activation, % at 3 µM; Q96RJ0; AID 624467; 360,000 compounds, 0.99% hits;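 active = activation above the mean activation of all test compounds in the run plus 3 SD, cut at about 38% in these data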
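System: CHO RD-HGA16 cells carrying human TAAR1 plus Gα16; Incubation: 17-24 h seeding, 75 min 37 °C dye, 30 min RT; Measured by: Fluo-8 fluorescence, 5 s baseline then 140 s kinetic read; Control set: DMSO and PEA EC100; Replication: single well for each compound.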
OX1R antag-1: blocks the human orexin 1 receptor | O43613 | OX1R-expressing cells, FRET antagonist read-out | inhibition, % at 6.6 µM | 330,000 compounds, 1.8% hits | AID 485270; in the data active = inhibition mostly above about 38%, no sharp cut-off; inactive = mostly below about 40%
GPR7 antagonist: blocks human GPR7 receptor signaling. P48145. 290,000 compounds, 1.1% hits. GPR7-expressing cells, fluorescence antagonist assay. inhibition, % at 4.4 µM; in the data active = inhibition above about 16%, passing the limit was not always enough;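 also: cells stimulated with the agonist NPW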
Target sequence (P48145 whole entry, looked up): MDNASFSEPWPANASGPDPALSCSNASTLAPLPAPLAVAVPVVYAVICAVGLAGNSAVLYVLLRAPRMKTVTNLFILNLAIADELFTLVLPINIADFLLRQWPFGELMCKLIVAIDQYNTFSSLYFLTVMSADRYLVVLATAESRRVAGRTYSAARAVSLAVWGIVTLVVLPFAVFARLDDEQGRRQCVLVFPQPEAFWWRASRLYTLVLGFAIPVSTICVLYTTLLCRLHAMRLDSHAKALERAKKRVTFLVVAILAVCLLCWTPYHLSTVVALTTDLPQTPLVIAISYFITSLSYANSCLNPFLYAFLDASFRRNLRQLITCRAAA
TAAR1 antagonist: antagonists of human TAAR1 | Q96RJ0 | CHO RD-HGA16 TAAR1, Fluo-8 calcium fluorescence, antagonist | inhibition, % at 3 µM | 360,000 compounds, 1.5% hits;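 active = inhibition above a per-plate cutoff, the mean inhibition of test compounds on that plate plus 3 SD, cut at about 49% in these data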
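Assay system: RD-HGA16 CHO cells with stable hTAAR1 and Gα16 / Reagent: EC80 β-phenethylamine stimulus / Doses: 3 µM, single point / Timing: dye loading 75 min at 37 °C, then 30 min room temperature / Measured by: Fluo-8 intracellular calcium dye fluorescence, real-time kinetic reads / Controls: vehicle wells and EC80 agonist wells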
OX1R antag-2: antagonists of human orexin 1 receptor | CHO/OX1R cells, Fluo-8 calcium fluorescence, orexin A | inhibition, % at 5 µM | 330,000 compounds, 0.43% hits | O43613;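 active = inhibition above its plate's threshold, mean inhibition of all tested compounds on the plate plus 3 SD, cut at about 37% in these data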
TAAR1 ag conf: confirmation of human TAAR1 agonists; AID 651783; CHO RD-HGA16 TAAR1, Fluo-8 calcium fluorescence; scaled: DMSO 0%, maximal phenethylamine 100%; shares compounds with TAAR1 agonist; 2,400 compounds, 82% hits; activation, % at 3 µM;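 active = activation above a cutoff set at the run's mean compound activation plus 3 SD, cut at about 39% in these data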
Ga16 ag counter: nonselective agonist in parental cells, TAAR1 agonist counter-screen. shares compounds with TAAR1 agonist. CHO-Ga16 parental, Fluo-8 calcium fluorescence; normalized to maximal ATP response, DMSO zero. activation, % at 3 µM. 2,400 compounds, 50% hits. AID 651787;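 active = activation above the run cutoff, the mean activation over all tested wells plus 3 SD, cut at about 12% in these data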
TAAR1 desensitize: human TAAR1 agonist that also desensitizes the receptor; 2,400 compounds, 46% hits; shares compounds with TAAR1 agonist; inhibition, % at 3 µM; AID 651951; CHO RD-HGA16 hTAAR1, Fluo-8 calcium, beta-PEA response inhibition;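 active = inhibition above the run cutoff, the mean inhibition of all test compounds plus 3 SD, cut at about 49% in these data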;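 also: beta-PEA stimulus applied at its EC80; loss of beta-PEA calcium signal after compound pretreatment read as receptor desensitization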
Ga16 antag count: counter-screen for TAAR1 agonists: nonselective Ga16 antagonists; shares compounds with TAAR1 agonist; CHO-Ga16 ATP-induced calcium, Fluo-8 fluorescence; inhibition, % at 3 µM; 2,400 compounds, 39% hits;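 active = inhibition above the plate's mean compound inhibition plus 3 SD, computed per plate, cut at about 22% in these data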
Numbers stand for hits.

Results for CCCSc1ccc(C(=O)Nc2ccc(F)cc2F)cn1 ?
CHO parental Ca: inactive; TAAR1 agonist: 67; OX1R antag-1: inactive; GPR7 antagonist: inactive; TAAR1 antagonist: inactive; OX1R antag-2: inactive; TAAR1 ag conf: inactive; Ga16 ag counter: inactive; TAAR1 desensitize: inactive; Ga16 antag count: inactive

How did COc1ccc(NC(=O)c2cc(C3CCCCN3S(=O)(=O)c3cn(C)cn3)on2)c(C)c1 (stereo not drawn) do in these assays?
TAAR1 agonist: inactive; TAAR1 antagonist: inactive

How did O=C1CCC(C(=O)OCC(=O)Nc2ccc(SC(F)F)cc2)=NN1 do in these assays?
TAAR1 agonist: inactive; TAAR1 antagonist: inactive

How did CCCc1nc2c3ccccc3ccn2c1CC1CCCCC1 do in these assays?
TAAR1 agonist: inactive; TAAR1 antagonist: inactive

Results for C/C(=N\NC(=O)c1nnn(-c2nonc2N)c1-c1cccs1)c1ccc(C)cc1 ?
CHO parental Ca: inactive; TAAR1 agonist: 103; OX1R antag-1: inactive; GPR7 antagonist: inactive; TAAR1 antagonist: inactive; OX1R antag-2: inactive; TAAR1 ag conf: 104; Ga16 ag counter: 72; TAAR1 desensitize: inactive; Ga16 antag count: inactive

Results for CC1(C(=O)Nc2ccc3c(c2)OCCO3)CN(S(C)(=O)=O)CC(=O)N1CCCN1CCOCC1 (stereo not drawn) ?
TAAR1 agonist: inactive; TAAR1 antagonist: inactive

Results for O=C(Cn1nnc2ccccc2c1=O)NCCc1ccc(Cl)cc1Cl ?
CHO parental Ca: inactive; TAAR1 agonist: 54; OX1R antag-1: inactive; GPR7 antagonist: inactive; TAAR1 antagonist: inactive; OX1R antag-2: inactive; TAAR1 ag conf: inactive; Ga16 ag counter: inactive; TAAR1 desensitize: inactive; Ga16 antag count: inactive

What do the screens show for `O=C(NCCN1C(=O)S/C(=C\c2cccnc2)C1=O)C1CC(=O)N(Cc2ccco2)C1` (stereo not drawn)?
CHO parental Ca: inactive; TAAR1 agonist: inactive; OX1R antag-1: inactive; GPR7 antagonist: inactive; TAAR1 antagonist: inactive; OX1R antag-2: inactive

Results for CC(=O)Nc1ccc(NC(=O)C2CCN(S(C)(=O)=O)CC2)cc1 ?
TAAR1 agonist: inactive; TAAR1 antagonist: inactive

How did CC(C)(C)c1ccc(OCCCNCc2ccccc2)cc1 do in these assays?
CHO parental Ca: inactive; TAAR1 agonist: 73.6; OX1R antag-1: inactive; GPR7 antagonist: inactive; TAAR1 antagonist: inactive; OX1R antag-2: inactive; TAAR1 ag conf: 69.2; Ga16 ag counter: 33.4; TAAR1 desensitize: inactive; Ga16 antag count: inactive

How did O=C1c2cccc(NCCCNCCO)c2C(=O)c2cccc(NCCCNCCO)c21 do in these assays?
TAAR1 agonist: inactive; TAAR1 antagonist: inactive

Results for CCOc1ccc(-c2c(C(=O)N/N=C/c3ccoc3)nnn2-c2nonc2N)cc1 ?
CHO parental Ca: inactive; TAAR1 agonist: 91.7; OX1R antag-1: inactive; GPR7 antagonist: inactive; TAAR1 antagonist: inactive; OX1R antag-2: inactive; TAAR1 ag conf: 66.1; Ga16 ag counter: 28.9; TAAR1 desensitize: inactive; Ga16 antag count: inactive
